Experimental data as given in ChEMBL document CHEMBL1130042, “Structure-activity relationships of N2-aryl-3-(isoxazolylsulfamoyl)-2-thiophenecarboxamides as selective endothelin receptor-A antagonists” (J Med Chem, 1997).

Tested on: Rattus norvegicus
Experiment: % inhibition of ET-1 induced pressor response in conscious rats 30 min after intravenous administration of 15 mg/kg of the compound
Assay type: functional
Details: 0.5 h
Method in brief: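 Conscious rats rested 60 min in a restrainer. Autonomic blockade by iv atropine methyl nitrate (3 mg/kg) plus propranolol (2 mg/kg). Vehicle was 1 M Tris base or sodium bicarbonate. Control iv bolus ET-1 challenge ([…]), antagonist iv bolus once MAP returned to baseline, second ET-1 challenge 30 min later. Inhibition = 100 × (control − antagonist max pressor response)/control max pressor response.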

Structure (SMILES) | inhibition in vivo at 15 mg/kg [%]
Cc1noc(NS(=O)(=O)c2ccsc2C(=O)Nc2cc3c(cc2C#N)OCO3)c1Cl | 20
CC(=O)c1cc2c(cc1NC(=O)c1sccc1S(=O)(=O)Nc1onc(C)c1Cl)OCO2 | 18

Tested on: not listed separately
Experiment: Compound at dose 60 mg/kg was administered to rats and Serum half life was determined; range = 2.5-3 h
Assay type: ADME, organism-based
Set-up: dose 60 mg/kg
Details: rat

Structure (SMILES) | half-life [h]
CC(=O)c1cc2c(cc1NC(=O)c1sccc1S(=O)(=O)Nc1onc(C)c1Cl)OCO2 | 3

Tested on: not listed separately
Experiment: Compound at dose 60 mg/kg was administered to rats and Serum half life was determined
Assay type: ADME, organism-based
Set-up: dose 60 mg/kg
Details: rat

Structure (SMILES) | half-life [h]
Cc1noc(NS(=O)(=O)c2ccsc2C(=O)Nc2cc3c(cc2C#N)OCO3)c1Cl | 2.5

Molecular target: T1, Endothelin-1 receptor (Homo sapiens, UniProt P25101)
T1 sequence (P25101 whole entry): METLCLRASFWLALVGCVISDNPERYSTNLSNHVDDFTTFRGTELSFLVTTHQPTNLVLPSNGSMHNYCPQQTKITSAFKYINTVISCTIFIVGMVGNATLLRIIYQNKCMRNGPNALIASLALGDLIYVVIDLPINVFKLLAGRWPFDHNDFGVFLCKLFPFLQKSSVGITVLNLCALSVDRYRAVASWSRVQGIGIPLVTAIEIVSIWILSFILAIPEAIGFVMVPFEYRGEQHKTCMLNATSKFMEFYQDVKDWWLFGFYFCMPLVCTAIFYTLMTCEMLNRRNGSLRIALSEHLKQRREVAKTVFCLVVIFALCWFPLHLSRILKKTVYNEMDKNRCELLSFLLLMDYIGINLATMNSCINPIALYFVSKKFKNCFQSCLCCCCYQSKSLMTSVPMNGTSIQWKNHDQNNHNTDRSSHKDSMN
Experiment: In vitro inhibition of endothelin binding to human Endothelin A receptor using [125I]-labeled ET-1 competition assay
Details: not given
Method in brief: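 Membranes from confluent TE 671 cells (endogenous human ETA), DNase-treated, 3 mg/tube. Buffer 30 mM HEPES pH 7.4, 150 mM NaCl, 5 mM MgCl2, 0.05% bacitracin, final 0.25% DMSO. Tracer 4 pM [125I]ET-1, nonspecific binding with 100 nM ET-1. Incubated 16–18 h at 24 °C, centrifuged, bound radioactivity gamma-counted. Run in triplicate.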

Structure (SMILES) | IC50 [nM]
COc1cccc(NC(=O)c2sccc2S(=O)(=O)Nc2onc(C)c2Br)c1 | 85
Cc1noc(NS(=O)(=O)c2ccsc2C(=O)Nc2cc3c(cc2CC(=O)N(C)C)OCO3)c1Cl | 9.3
COc1ccc(NC(=O)c2sccc2S(=O)(=O)Nc2onc(C)c2Cl)c(OC)c1 | 15
Cc1noc(NS(=O)(=O)c2ccsc2C(=O)N(C)c2ccccc2)c1Br | 1910
Cc1ccc(NC(=O)c2sccc2S(=O)(=O)Nc2onc(C)c2Cl)cc1 | 15
CCC(C)c1ccc(NC(=O)c2sccc2S(=O)(=O)Nc2onc(C)c2Br)cc1 (stereo not drawn) | 54
COc1ccccc1NC(=O)c1sccc1S(=O)(=O)Nc1onc(C)c1Br | 132
Cc1ccc(NC(=O)c2sccc2S(=O)(=O)Nc2onc(C)c2Br)cc1 | 12
CC(=O)OCCOc1cc2c(cc1NC(=O)c1sccc1S(=O)(=O)Nc1onc(C)c1Cl)OCO2 | 6.1
CCc1ccc(NC(=O)c2sccc2S(=O)(=O)Nc2onc(C)c2Br)cc1 | 17
Cc1noc(NS(=O)(=O)c2ccsc2C(=O)Nc2ccc3c(c2)OCO3)c1Br | 19
Cc1noc(NS(=O)(=O)c2ccsc2C(=O)Nc2cc3c(cc2C#N)OCO3)c1Cl | 3.4
Cc1noc(NS(=O)(=O)c2ccsc2C(=O)Nc2ccc(-c3ccccc3)cc2)c1Br | 977
CCCCc1ccc(NC(=O)c2sccc2S(=O)(=O)Nc2onc(C)c2Br)cc1 | 200
Cc1noc(NS(=O)(=O)c2ccsc2C(=O)Nc2ccc(C(C)C)cc2)c1Br | 20
Cc1noc(NS(=O)(=O)c2ccsc2C(=O)Nc2cc3c(cc2CC#N)OCO3)c1Cl | 3.8
COc1cccc(NCc2sccc2S(=O)(=O)Nc2onc(C)c2Br)c1 | 933
CC(=O)c1cc2c(cc1NC(=O)c1sccc1S(=O)(=O)Nc1onc(C)c1C)OCO2 | 31
Cc1noc(NS(=O)(=O)c2ccsc2C(=O)Nc2ccccc2)c1Br | 166
Cc1ccc(NC(=O)c2sccc2S(=O)(=O)Nc2onc(C)c2Cl)c(O)c1 | 6.6

Structure (SMILES) | IC50 [nM]
COc1cc(C#N)c(NC(=O)c2sccc2S(=O)(=O)Nc2onc(C)c2Cl)cc1OC | 3.9
Cc1nnc(NC(=O)c2sccc2S(=O)(=O)Nc2onc(C)c2Cl)s1 | 1290
Cc1cccc(NC(=O)c2sccc2S(=O)(=O)Nc2onc(C)c2Br)c1 | 104
COC(=O)c1cc(OC)c(OC)cc1NC(=O)c1sccc1S(=O)(=O)Nc1onc(C)c1Cl | 549
Cc1noc(NS(=O)(=O)c2ccsc2C(=O)Nc2cc3c(cc2CCCO)OCO3)c1Cl | 6
COc1cc(NC(=O)c2sccc2S(=O)(=O)Nc2onc(C)c2Cl)c(C(N)=O)cc1OC | 10.8
COc1ccc(NC(=O)c2sccc2S(=O)(=O)Nc2onc(C)c2Cl)c(C)c1 | 2.6
CC(=O)c1cc2c(cc1NC(=O)c1sccc1S(=O)(=O)Nc1onc(C)c1Cl)OCO2 | 10
Cc1ccccc1NC(=O)c1sccc1S(=O)(=O)Nc1onc(C)c1Br | 27
COc1ccc(NC(=O)c2sccc2S(=O)(=O)Nc2onc(C)c2Br)cc1 | 24
Cc1ccc(NC(=O)c2sccc2S(=O)(=O)Nc2onc(C)c2Cl)nc1 | 13
Cc1ccc(NC(=O)c2sccc2S(=O)(=O)Nc2onc(C)c2C)cc1 | 32
Cc1noc(NS(=O)(=O)c2ccsc2C(=O)Nc2cccc(O)c2)c1Br | 146
Cc1noc(NS(=O)(=O)c2ccsc2C(=O)Nc2ccc(C(C)(C)C)cc2)c1Br | 47
Cc1cc(NC(=O)c2sccc2S(=O)(=O)Nc2onc(C)c2Cl)no1 | 57
Cc1noc(NS(=O)(=O)c2ccsc2C(=O)NCc2ccccc2)c1Br | 229
COc1cc(NC(=O)c2sccc2S(=O)(=O)Nc2onc(C)c2Cl)c(C(=O)O)cc1OC | 1430
Cc1noc(NS(=O)(=O)c2ccsc2C(=O)Nc2ccc(O)nn2)c1Br | 65
Cc1noc(NS(=O)(=O)c2ccsc2C(=O)Nc2ccccc2C(=O)O)c1Br | 214
Cc1noc(NS(=O)(=O)c2ccsc2C(=O)Nc2cc3c(cc2OCCO)OCO3)c1Cl | 5.1

Molecular target: T2, Endothelin receptor type B (Homo sapiens, UniProt P24530)
T2 sequence (P24530 whole entry): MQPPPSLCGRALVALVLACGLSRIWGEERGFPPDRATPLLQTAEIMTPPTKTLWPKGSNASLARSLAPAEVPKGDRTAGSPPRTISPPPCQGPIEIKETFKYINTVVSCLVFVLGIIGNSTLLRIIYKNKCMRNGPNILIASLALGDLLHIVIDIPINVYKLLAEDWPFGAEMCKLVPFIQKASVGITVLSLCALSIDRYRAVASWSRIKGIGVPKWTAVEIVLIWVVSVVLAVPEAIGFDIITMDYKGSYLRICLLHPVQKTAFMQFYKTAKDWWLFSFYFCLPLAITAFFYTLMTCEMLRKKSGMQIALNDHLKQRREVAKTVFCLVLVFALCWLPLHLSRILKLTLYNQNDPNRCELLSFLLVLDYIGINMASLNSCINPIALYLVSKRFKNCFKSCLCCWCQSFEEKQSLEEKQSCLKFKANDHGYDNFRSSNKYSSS
Experiment: In vitro inhibition of endothelin binding to human Endothelin B receptor using [125I]-labeled ET-1 competition assay
Details: not given
Method in brief: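 Membranes (0.75 mg/tube) from COS 7 cells transfected with human ETB. Buffer 30 mM HEPES pH 7.4, 150 mM NaCl, 5 mM MgCl2, 0.05% bacitracin, final 0.25% DMSO. Tracer 4 pM [125I]ET-1, nonspecific binding with 100 nM ET-1. Incubated 16–18 h at 24 °C, bound radioactivity gamma-counted. Run in triplicate.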

Structure (SMILES) | IC50 [nM]
COc1cccc(NC(=O)c2sccc2S(=O)(=O)Nc2onc(C)c2Br)c1 | 63100
Cc1noc(NS(=O)(=O)c2ccsc2C(N)=O)c1Br | > 100000
COc1ccc(NC(=O)c2sccc2S(=O)(=O)Nc2onc(C)c2Cl)c(OC)c1 | 51900
Cc1noc(NS(=O)(=O)c2ccsc2C(=O)N(C)c2ccccc2)c1Br | > 100000
CCC(C)c1ccc(NC(=O)c2sccc2S(=O)(=O)Nc2onc(C)c2Br)cc1 (stereo not drawn) | 5890
COc1ccccc1NC(=O)c1sccc1S(=O)(=O)Nc1onc(C)c1Br | 61700
Cc1ccc(NC(=O)c2sccc2S(=O)(=O)Nc2onc(C)c2Br)cc1 | 9120
CC(=O)OCCOc1cc2c(cc1NC(=O)c1sccc1S(=O)(=O)Nc1onc(C)c1Cl)OCO2 | 15800
CCc1ccc(NC(=O)c2sccc2S(=O)(=O)Nc2onc(C)c2Br)cc1 | 7410
Cc1noc(NS(=O)(=O)c2ccsc2C(=O)Nc2ccc3c(c2)OCO3)c1Br | 10100
Cc1noc(NS(=O)(=O)c2ccsc2C(=O)Nc2cc3c(cc2C#N)OCO3)c1Cl | 40400
Cc1noc(NS(=O)(=O)c2ccsc2C(=O)Nc2ccc(-c3ccccc3)cc2)c1Br | 8710
CCCCc1ccc(NC(=O)c2sccc2S(=O)(=O)Nc2onc(C)c2Br)cc1 | 6170
Cc1noc(NS(=O)(=O)c2ccsc2C(=O)Nc2ccc(C(C)C)cc2)c1Br | 4370
Cc1noc(NS(=O)(=O)c2ccsc2C(=O)Nc2cc3c(cc2CC#N)OCO3)c1Cl | 25700
COc1cccc(NCc2sccc2S(=O)(=O)Nc2onc(C)c2Br)c1 | 7590
CC(=O)c1cc2c(cc1NC(=O)c1sccc1S(=O)(=O)Nc1onc(C)c1C)OCO2 | > 100000
Cc1noc(NS(=O)(=O)c2ccsc2C(=O)Nc2cccc(C(=O)O)c2)c1Br | 117000
Cc1noc(NS(=O)(=O)c2ccsc2C(=O)Nc2ccccc2)c1Br | 77600
Cc1ccc(NC(=O)c2sccc2S(=O)(=O)Nc2onc(C)c2Cl)c(O)c1 | 8240

Structure (SMILES) | IC50 [nM]
COc1cc(C#N)c(NC(=O)c2sccc2S(=O)(=O)Nc2onc(C)c2Cl)cc1OC | 12200
Cc1nnc(NC(=O)c2sccc2S(=O)(=O)Nc2onc(C)c2Cl)s1 | > 100000
Cc1cccc(NC(=O)c2sccc2S(=O)(=O)Nc2onc(C)c2Br)c1 | 67400
Cc1cc2c(cc1NC(=O)c1sccc1S(=O)(=O)Nc1onc(C)c1Cl)OCO2 | 35500
COC(=O)c1cc(OC)c(OC)cc1NC(=O)c1sccc1S(=O)(=O)Nc1onc(C)c1Cl | > 100000
Cc1noc(NS(=O)(=O)c2ccsc2C(=O)Nc2cc3c(cc2CCCO)OCO3)c1Cl | 9080
COc1cc(NC(=O)c2sccc2S(=O)(=O)Nc2onc(C)c2Cl)c(C(N)=O)cc1OC | 61000
COc1ccc(NC(=O)c2sccc2S(=O)(=O)Nc2onc(C)c2Cl)c(C)c1 | 14000
CC(=O)c1cc2c(cc1NC(=O)c1sccc1S(=O)(=O)Nc1onc(C)c1Cl)OCO2 | 32600
Cc1ccccc1NC(=O)c1sccc1S(=O)(=O)Nc1onc(C)c1Br | > 100000
COc1ccc(NC(=O)c2sccc2S(=O)(=O)Nc2onc(C)c2Br)cc1 | 30200
Cc1ccc(NC(=O)c2sccc2S(=O)(=O)Nc2onc(C)c2Cl)nc1 | 44700
Cc1ccc(NC(=O)c2sccc2S(=O)(=O)Nc2onc(C)c2C)cc1 | 67600
Cc1noc(NS(=O)(=O)c2ccsc2C(=O)Nc2cccc(O)c2)c1Br | 67500
Cc1noc(NS(=O)(=O)c2ccsc2C(=O)Nc2ccc(C(C)(C)C)cc2)c1Br | 6920
Cc1noc(NS(=O)(=O)c2ccsc2C(=O)NCc2ccccc2)c1Br | 97700
COc1cc(NC(=O)c2sccc2S(=O)(=O)Nc2onc(C)c2Cl)c(C(=O)O)cc1OC | > 100000
Cc1noc(NS(=O)(=O)c2ccsc2C(=O)Nc2ccccc2C(=O)O)c1Br | 19500
Cc1noc(NS(=O)(=O)c2ccsc2C(=O)Nc2cc3c(cc2OCCO)OCO3)c1Cl | 14400
